# ChEMBL document CHEMBL1125483, “Novel inhibitors of prolyl 4-hydroxylase. 3. Inhibition by the substrate analogue N-oxaloglycine and its derivatives” (J Med Chem, 1992)
# Tests used:
# [1] = biological target: Prolyl 4-hydroxylase subunit alpha-1 (Rattus norvegicus) (UniProt P54001); test: Compound was evaluated for the inhibition of prolyl 4-hydroxylase at 50 ug/mL
# [2] = biological target: T1, Prolyl 4-hydroxylase subunit alpha-1 (Rattus norvegicus, UniProt P54001); test: (§1) Compound was evaluated for the inhibition of prolyl 4-hydroxylase
# How it was run: (§2)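 Prolyl 4-hydroxylase activity was measured with an indirect assay that follows the conversion of labelled 2-ketoglutarate cosubstrate into labelled succinate. Each point was run in duplicate. IC50 was obtained by interpolation from six-point dose-response curves.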
# [3] = biological target: T1, Prolyl 4-hydroxylase subunit alpha-1; test: Compound was evaluated for the inhibition of prolyl 4-hydroxylase
# [4] = biological target: Prolyl 4-hydroxylase subunit alpha-1 (Rattus norvegicus) (UniProt P54001); test: as §1; details: concentration not given here; how it was run: as §2
# [5] = biological target: Prolyl 4-hydroxylase subunit alpha-1 (Rattus norvegicus) (UniProt P54001); test: Compound was evaluated for the inhibition of prolyl 4-hydroxylase at 100 ug/mL
# [6] = biological target: T1, Prolyl 4-hydroxylase subunit alpha-1; test: Inhibitory activity against prolyl 4-hydroxylase
# How it was run: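 Indirect radiometric assay: conversion of labelled cofactor 2-ketoglutarate into labelled succinate measured. Each point in duplicate; IC50 interpolated from six-point dose-response curves.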
# [7] = biological target: Prolyl 4-hydroxylase subunit alpha-1 (Rattus norvegicus) (UniProt P54001); test: Compound was evaluated for the inhibition of prolyl 4-hydroxylase at 100 ug/mL
# T1 sequence (P54001 whole entry): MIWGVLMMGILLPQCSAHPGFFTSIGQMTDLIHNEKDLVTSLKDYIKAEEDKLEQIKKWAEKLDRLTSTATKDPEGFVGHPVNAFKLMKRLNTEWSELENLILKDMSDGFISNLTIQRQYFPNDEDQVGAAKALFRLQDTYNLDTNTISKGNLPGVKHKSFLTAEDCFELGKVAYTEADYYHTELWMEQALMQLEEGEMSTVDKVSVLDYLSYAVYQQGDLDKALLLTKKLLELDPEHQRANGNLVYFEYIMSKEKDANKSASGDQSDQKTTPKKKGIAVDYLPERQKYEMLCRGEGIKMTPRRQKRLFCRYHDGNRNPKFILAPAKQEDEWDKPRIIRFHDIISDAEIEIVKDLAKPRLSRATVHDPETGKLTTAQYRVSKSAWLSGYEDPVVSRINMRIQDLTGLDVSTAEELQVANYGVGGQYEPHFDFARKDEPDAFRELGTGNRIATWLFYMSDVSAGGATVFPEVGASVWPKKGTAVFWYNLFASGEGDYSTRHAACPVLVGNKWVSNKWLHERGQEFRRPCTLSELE
# Sequence of Prolyl 4-hydroxylase subunit alpha-1 (Rattus norvegicus) (P54001 whole entry): as above
SMILES,inhibition [1] [%],IC50 [2] [µM],further results
CC(C)CC(NC(=O)C(=O)O)C(=O)O (stereo not drawn),16,–,–
C[C@H](NC(=O)C(=O)O)C(=O)O,–,38.2,–
O=C(O)C(=O)N1CCCC1C(=O)O (stereo not drawn),10,–,–
CS(=O)(=O)NC(=O)CNC(=O)C(=O)O,–,414,–
CN(CC(=O)O)C(=O)C(=O)O,10,–,–
C[C@@H](NC(=O)C(=O)O)C(=O)O,–,–,IC50 [3]: 621 µM
CC(NC(=O)C(=O)O)C(=O)O (stereo not drawn),–,90.7,–
O=C(O)CCNC(=O)C(=O)O,–,–,inhibition [4]: 24%
O=C(O)C(=O)Nc1ccc(C(=O)O)cc1,–,–,inhibition [5]: 9%
CSCCC(NC(=O)C(=O)O)C(=O)O (stereo not drawn),–,–,inhibition [7]: 9%

# More lines, main results first:
inhibition [1] [%],IC50 [2] [µM],SMILES,further results
–,2.89,O=C(O)CNC(=O)C(=O)O [N-OXALYLGLYCINE],Ki [2]: 0.54 µM
16,–,CCOc1ccc(NC(=O)CNC(=O)C(=O)O)cc1,–
34,–,O=C(CNC(=O)C(=O)O)NS(=O)(=O)c1ccccc1,–
26,–,CC(C)(NC(=O)C(=O)O)C(=O)O,–
–,5.18,"O=C(O)c1ccc(C(=O)O)nc1 [PYRIDINE-2,5-DICARBOXYLIC ACID]",Ki [6]: 0.8 µM
18,–,O=C(O)C(=O)NC(Cc1ccccc1)C(=O)O (stereo not drawn),–
